Data as given in PMC8146373 (Biochemical pharmacology, 2021).

Assays:
SCTR [1] = target: T1, SCTR (Homo sapiens, UniProt P47872); test: SCTR PAM; format: cell-based
SCTR [2] = target: T1, SCTR; test: SCTR Sec-FL; format: cell-based
SNAP-SCTR = SNAP-SCTR (Homo sapiens, UniProt P47872); test: TR-FRET SNAP-SCTR competition binding with Fluo-Sec, HEK-293 SNAP-SCTR membranes
GLP-1R [3] = target: T2, GLP-1R (Homo sapiens, UniProt P43220); test: GLP-1R PAM; format: cell-based
GLP-1R [4] = target: T2, GLP-1R; test: GLP-1R agonist cAMP accumulation assay, GLP-1R-overexpressing HEK-293T cells; format: cell-based
GLP-1R [5] = target: T2, GLP-1R; test: Allosteric activity studies; format: cell-based
GLP-1R [6] = target: T3, GLP-1R (Rattus norvegicus, UniProt P32301); test: cAMP assay; format: cell-based; conditions: INS-1 cells, 12.5 μM compound
T3 sequence (P32301 22-463): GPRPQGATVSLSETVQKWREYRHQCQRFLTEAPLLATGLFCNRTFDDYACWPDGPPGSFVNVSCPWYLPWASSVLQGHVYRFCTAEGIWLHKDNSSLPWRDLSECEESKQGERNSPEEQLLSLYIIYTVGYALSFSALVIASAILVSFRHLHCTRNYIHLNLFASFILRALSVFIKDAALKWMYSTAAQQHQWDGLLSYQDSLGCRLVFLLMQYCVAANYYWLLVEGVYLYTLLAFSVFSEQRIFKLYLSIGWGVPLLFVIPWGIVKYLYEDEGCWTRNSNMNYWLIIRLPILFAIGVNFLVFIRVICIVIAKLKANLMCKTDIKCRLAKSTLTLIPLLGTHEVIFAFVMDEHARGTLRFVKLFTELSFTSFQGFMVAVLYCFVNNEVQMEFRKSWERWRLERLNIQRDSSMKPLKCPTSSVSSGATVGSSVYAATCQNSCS
In short: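 INS-1 832/13 cells (passage 18–29) were detached at 80–90% confluency, spun 300xg for 3 min and diluted in stimulation buffer. […] Cells were incubated 30 min at RT. LANCE Ultra detection (Eu-cAMP, ULight antibody) was read as TR-FRET after 60 min at RT.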

INS-1 832/13 cells = test: Glucose stimulated insulin secretion; format: cell-based, rat; conditions: 20 μM compound, 15 mM glucose
GLP-1R [7] = target: T2, GLP-1R; test: cAMP wash-out experiment, GLP-1R-overexpressing HEK-293T cells; format: cell-based; conditions: 25 μM compound, triple wash
GLP-1R C347A = GLP-1R C347A (Homo sapiens, UniProt P43220, C347A); format: cell-based; conditions: 12.5–25 μM compound
In short: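 HEK-293 cells were transfected with 0.5 μg DNA/well of GLP-1R WT or C347A construct and harvested after 24 h into stimulation buffer. Cells were added to wells with DMSO or 12.5–25 μM compound. […] HTRF cAMP readout; four-parameter variable-slope fit; duplicates, ≥3 experiments.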

SCTR K317A = SCTR K317A (Homo sapiens, UniProt P47872, K338A); test: Mutational study, cAMP assay in HEK-293 cells transiently expressing SCTR K317A; format: cell-based; conditions: 12.5–25 μM compound
SCTR K317C = SCTR K317C (Homo sapiens, UniProt P47872, K338C); test: Mutational study, cAMP assay in HEK-293 cells transiently expressing SCTR K317C; format: cell-based; conditions: 12.5–25 μM compound
Sequence of SCTR K317C (P47872 22-440 K338C limits assumed): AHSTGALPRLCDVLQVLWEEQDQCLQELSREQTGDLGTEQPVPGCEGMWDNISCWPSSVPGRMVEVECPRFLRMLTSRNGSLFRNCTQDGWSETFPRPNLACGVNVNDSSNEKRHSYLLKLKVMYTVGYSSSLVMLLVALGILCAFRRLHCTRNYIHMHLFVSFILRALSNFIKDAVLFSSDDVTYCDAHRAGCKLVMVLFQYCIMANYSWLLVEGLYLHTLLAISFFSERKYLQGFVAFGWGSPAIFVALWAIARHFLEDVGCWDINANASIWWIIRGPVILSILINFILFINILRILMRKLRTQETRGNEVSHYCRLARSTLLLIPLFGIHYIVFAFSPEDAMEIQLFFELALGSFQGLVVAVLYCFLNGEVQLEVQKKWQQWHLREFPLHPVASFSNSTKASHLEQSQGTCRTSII
Sequence of SCTR K317C (P09683 28-54 partner limits assumed): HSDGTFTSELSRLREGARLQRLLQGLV

T2 sequence (P43220 24-463): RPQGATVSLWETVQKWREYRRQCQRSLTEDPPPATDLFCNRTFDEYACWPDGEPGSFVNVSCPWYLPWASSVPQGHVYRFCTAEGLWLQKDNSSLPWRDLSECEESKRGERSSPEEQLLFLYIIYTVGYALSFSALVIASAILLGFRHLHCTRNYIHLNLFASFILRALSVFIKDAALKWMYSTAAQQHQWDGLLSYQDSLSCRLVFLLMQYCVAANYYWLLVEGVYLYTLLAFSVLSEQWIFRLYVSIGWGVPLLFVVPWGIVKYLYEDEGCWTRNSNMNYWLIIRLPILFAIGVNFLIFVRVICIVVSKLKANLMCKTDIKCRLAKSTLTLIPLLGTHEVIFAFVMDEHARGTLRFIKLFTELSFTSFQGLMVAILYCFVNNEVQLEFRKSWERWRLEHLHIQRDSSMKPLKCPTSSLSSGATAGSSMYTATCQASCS
T1 sequence (P47872 23-440): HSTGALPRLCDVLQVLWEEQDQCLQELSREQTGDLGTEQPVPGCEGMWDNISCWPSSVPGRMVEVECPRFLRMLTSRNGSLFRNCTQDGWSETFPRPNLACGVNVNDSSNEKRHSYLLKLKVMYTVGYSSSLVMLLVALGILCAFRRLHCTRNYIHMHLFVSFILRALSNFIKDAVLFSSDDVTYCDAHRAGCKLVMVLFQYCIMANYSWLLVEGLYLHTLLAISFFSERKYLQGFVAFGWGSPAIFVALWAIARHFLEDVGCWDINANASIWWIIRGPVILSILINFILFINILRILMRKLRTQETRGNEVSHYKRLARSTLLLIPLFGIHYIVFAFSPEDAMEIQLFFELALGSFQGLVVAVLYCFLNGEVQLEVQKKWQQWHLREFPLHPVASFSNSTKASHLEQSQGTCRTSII
Sequence of GLP-1R C347A (P43220 24-463 C347A): as the sequence (P43220 24-463) above, with C324A counted along it
Sequence of SNAP-SCTR (P47872 23-440): as the sequence (P47872 23-440) above
Sequence of SCTR K317A (P47872 22-440 K338A limits assumed): as the sequence (P47872 22-440 K338C limits assumed) above, with C317A counted along it

CC[S+]([O-])c1nc(-c2cccc(OCc3ccccc3)c2)cc(C(F)(F)F)n1 (stereo not shown) [BETP, 4-(3-(Benzyloxy)phenyl)-2-(ethylsulfinyl)-6-(trifluoromethyl)pyrimidine] showed an EC50 (SCTR [1]) of 24 ± 12 µM, an Emax (SCTR [1]; CHO-K1, read-out: SCTR PAM (3-pep mix) Emax) of 51 ± 25% and an EC50 (SCTR [2]) of 31 ± 19 µM. For the same molecule, the Emax (SCTR [2]; CHO-K1, read-out: SCTR Sec-FL (PAM) Emax) was 42 ± 2%, the EC50 (SNAP-SCTR) was 17 ± 14 µM and the Emax (SNAP-SCTR; read-out: SNAP-SCTR Binding Emax) was 152 ± 11%. For the same molecule, the EC50 (GLP-1R [3]) was 0.8 ± 0.2 µM, the “selectivity toward GLP-1Rs (over SCTR PAM potency)” value (GLP-1R [3]; GLP-1R EC50 vs SCTR PAM EC50) was 30 fold and the “GLP-1R PAM (GLP-1) Emax” value (GLP-1R [3]; cAMP, EC20 of GLP-1, mean ± SD, n.d. = not detected) was 76 ± 22%. For the same molecule, the EC50 (GLP-1R [4]) was 0.8 ± 0.6 µM, the “GLP-1R agonist Emax” value (GLP-1R [4]; cAMP, no peptide ligand, mean ± SD, n.d. = not detected) was 91 ± 16% and the Kb (GLP-1R [5]) was 3 µM. The “cooperativity factor α, GLP-1(9–36)” value (GLP-1R [5]; GLP-1R-overexpressing cells) was 137, the “cooperativity factor β, GLP-1(9–36)” value (GLP-1R [5]; GLP-1R-overexpressing cells) was 5.5 and the “effect on GLP-1 treatment” value (GLP-1R [6]) was “did not show a significant positive effect”. The “increase of efficacy of GLP-1(9–36)” value (GLP-1R [6]) was 106%, the “receptor activation by GLP-1(9–36) in presence of compound” value (GLP-1R [6]) was “around 50%” and the “insulin secretion with GLP-1(9–36) co-stimulation” value (INS-1 832/13 cells; 1 μM GLP-1(9–36)) was “elevated insulin secretion”. The “interaction between compound and GLP-1(9–36) treatment (two-way ANOVA)” value (INS-1 832/13 cells) was “significant interactions”, the “insulin secretion in the absence of GLP-1(9–36)” value (INS-1 832/13 cells; vs DMSO) was “significantly enhanced” and the “intrinsic activity (elevation of basal response), added before or after the wash step” value (GLP-1R [7]) was “substantial intrinsic activity”. The “cooperative (PAM) effects on GLP-1(9–36) at GLP-1R C347A compared to WT” value (GLP-1R C347A) was “eradicated”, the “intrinsic agonist activity at GLP-1R C347A compared to WT” value (GLP-1R C347A) was “eradicated” and the “potentiating effects at SCTR K317A compared to WT” value (SCTR K317A) was “neither mutating Lys-317 to alanine nor to cysteine had an impact”. The “potentiating effects at SCTR K317C compared to WT” value (SCTR K317C) was “neither mutating Lys-317 to alanine nor to cysteine had an impact”.
